# What was measured:
# Neprilysin = target: T1, Neprilysin (Oryctolagus cuniculus, UniProt P08049); test: In vitro inhibition of neutral endopeptidase
# T1 sequence (P08049 whole entry): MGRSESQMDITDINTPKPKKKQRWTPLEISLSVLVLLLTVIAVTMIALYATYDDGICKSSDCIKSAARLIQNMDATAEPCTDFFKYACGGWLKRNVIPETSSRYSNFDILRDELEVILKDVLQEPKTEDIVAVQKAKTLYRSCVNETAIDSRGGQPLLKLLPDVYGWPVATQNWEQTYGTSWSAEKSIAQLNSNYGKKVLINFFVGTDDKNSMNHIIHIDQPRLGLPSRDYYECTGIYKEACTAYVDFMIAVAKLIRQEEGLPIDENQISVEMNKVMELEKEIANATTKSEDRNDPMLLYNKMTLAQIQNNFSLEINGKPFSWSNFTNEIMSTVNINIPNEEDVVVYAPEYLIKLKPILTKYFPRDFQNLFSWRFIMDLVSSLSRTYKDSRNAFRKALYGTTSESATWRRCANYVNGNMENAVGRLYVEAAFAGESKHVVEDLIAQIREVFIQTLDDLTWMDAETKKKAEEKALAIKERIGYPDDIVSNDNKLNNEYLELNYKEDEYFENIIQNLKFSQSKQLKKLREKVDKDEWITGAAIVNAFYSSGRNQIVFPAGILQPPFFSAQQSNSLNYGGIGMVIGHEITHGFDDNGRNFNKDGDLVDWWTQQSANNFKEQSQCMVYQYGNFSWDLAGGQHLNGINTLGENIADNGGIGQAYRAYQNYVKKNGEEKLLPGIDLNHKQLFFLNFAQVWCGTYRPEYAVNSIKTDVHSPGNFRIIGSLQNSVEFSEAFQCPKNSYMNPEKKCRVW
# Method in brief: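 NEP purified from rabbit kidney, 1 pmol/100 µL final, preincubated 15 min at 25 °C with increasing inhibitor concentrations in 50 mM Tris-HCl pH 7.4. Substrate [3H]-D-Ala2-Leu-enkephalin at 20 nM final, 30 min; stopped with 0.5 M HCl. [3H]Tyr-D-Ala-Gly separated on polystyrene beads and counted by scintillation. IC50 is the mean ± SEM of three independent experiments run in triplicate.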
# [1] = target: T2, Neprilysin (Mus musculus) (UniProt Q61391); test: In vivo percent inhibition activity against kidney Neutral endopeptidase 2 hr after oral administration of a dose of 2.6 x 10e-5 mol/kg; assay type: functional, organism-based
# T2 sequence (whole entry): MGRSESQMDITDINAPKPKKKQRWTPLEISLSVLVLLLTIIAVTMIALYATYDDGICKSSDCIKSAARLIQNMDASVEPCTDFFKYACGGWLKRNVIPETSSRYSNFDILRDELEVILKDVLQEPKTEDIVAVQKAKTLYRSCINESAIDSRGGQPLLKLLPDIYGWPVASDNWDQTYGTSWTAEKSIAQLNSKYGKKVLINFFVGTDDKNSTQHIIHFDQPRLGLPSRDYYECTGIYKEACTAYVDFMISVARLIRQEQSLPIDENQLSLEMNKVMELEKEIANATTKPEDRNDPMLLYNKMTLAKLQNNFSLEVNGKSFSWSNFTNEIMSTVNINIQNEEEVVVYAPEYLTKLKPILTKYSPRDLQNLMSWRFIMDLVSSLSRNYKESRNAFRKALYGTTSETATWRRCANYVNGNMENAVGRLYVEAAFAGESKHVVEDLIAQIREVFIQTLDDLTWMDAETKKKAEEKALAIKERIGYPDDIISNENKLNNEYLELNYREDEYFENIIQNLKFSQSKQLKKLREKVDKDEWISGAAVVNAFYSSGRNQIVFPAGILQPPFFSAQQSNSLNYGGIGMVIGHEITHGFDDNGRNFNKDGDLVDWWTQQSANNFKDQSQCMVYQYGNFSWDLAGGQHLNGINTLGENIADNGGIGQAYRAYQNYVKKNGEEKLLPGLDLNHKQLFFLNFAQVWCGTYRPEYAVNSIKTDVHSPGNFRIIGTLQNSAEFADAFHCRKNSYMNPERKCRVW
# Method in brief: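 Mice given a single oral dose in 10% ethanol/10% cremophor/80% water; kidneys taken 2 h later and homogenized at 4 °C in 50 mM Tris-HCl pH 7.4. Membrane fraction (100000g) preincubated 5 min at 25 °C with bestatin and captopril, then incubated 10 min with [3H]-D-Ala2-Leu-enkephalin (2 × 10^-8 M). [3H]Tyr-D-Ala-Gly counted; blanks contained 10^-5 M retrothiorphan.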
IC50 (Neprilysin) [nM],inhibition [1] [%],SMILES
1.6,72,O=C(NCC(=O)N1[C@@H](c2cccc(O)c2)CC[C@H]1C(=O)O)[C@@H](S)Cc1ccc(O)cc1
1.6,75,O=C(NCC(=O)N1[C@@H](c2ccccc2)CC[C@H]1C(=O)O)[C@@H](S)Cc1ccccc1
2.7,–,"Cc1ccccc1C1CC[C@@H](C(=O)O)N1C(=O)CNC(=O)[C@@H](S)Cc1ccc(O)cc1 (single isomer, unassigned)"
3.5,69,O=C(NCC(=O)N1[C@@H](c2ccccc2O)CC[C@H]1C(=O)O)[C@@H](S)Cc1ccc(O)cc1
5.3,37,Cc1ccccc1[C@H]1CC[C@@H](C(=O)O)N1C(=O)CNC(=O)[C@@H](S)Cc1ccccc1
5.5,3,Cc1ccc([C@H]2CC[C@@H](C(=O)O)N2C(=O)CNC(=O)[C@@H](S)Cc2ccc(O)cc2)cc1
12.5,34,Cc1ccc([C@H]2CC[C@@H](C(=O)O)N2C(=O)CNC(=O)[C@@H](S)Cc2ccccc2)cc1

# — ChEMBL document CHEMBL1129041, “Design of orally active dual inhibitors of neutral endopeptidase and angiotensin-converting enzyme with long duration of action” (J Med Chem, 1996)
